pIC50: −log10 of the molar value.
What was measured:
[1] = tested on: Mus musculus; assay: Concentration of brain at 40 min was determined after the compound was administered intraperitoneally at a dose 259 mg/kg in mice; format: functional; settings: route intraperitoneal
[2] = target: GABA-A receptor; anion channel; assay: Binding affinity to picrotoxin site of Gamma-aminobutyric acid receptor using [35S]TBPS as radioligand; format: protein-complex assay, Rattus norvegicus
Method in brief: (§1)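 Rat cerebral cortex membranes (female Sprague–Dawley) washed and held in 50 mM Tris-citrate pH 7.5. [35S]TBPS at 2 nM final, in NaBr. Incubated in triplicate for 90 min at 25 °C, then filtered and scintillation counted. Nonspecific binding with 10 μM TBPS or 100 μM picrotoxinin. IC50 by log probit from ≥5 concentrations; mean ± SEM of three experiments.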

[3] = species: Mus musculus; assay: Anticonvulsant activity in mice by inhibition of pentylenetetrazole induced seizures.; format: functional
[4] = tested on: Mus musculus; assay: Concentration of brain at 20 min was determined after the compound was administered intraperitoneally at a dose 259 mg/kg in mice; format: functional; settings: route intraperitoneal
Method in brief: (§2)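 Female CF-1 mice dosed ip and decapitated at the set time, n = 3. Cerebral cortex frozen and homogenized at 4 °C in chloroform:methanol 2:1 with an internal standard. Lower phase analysed by capillary GC-FID with splitless injection. Concentration taken from the ratio to the internal standard, corrected for detector response and wet weight. Mean ± SEM.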

[5] = tested on: Mus musculus; assay: Concentration of brain at 10 min was determined after the compound was administered intraperitoneally at a dose 259 mg/kg in mice; format: functional; settings: route intraperitoneal; method in brief: as §2
[6] = Neurotoxic effects by rotarod test in mice.; format: ADME, organism-based; settings: mouse, in vivo
Method in brief: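 Rotorod test in mice after ip dosing in 30% polyethylene glycol (0.01 mL/g). TD50 from log probit analysis of dose–response data.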

[7] = tested on: Mus musculus; assay: Concentration of brain at 5 min was determined after the compound was administered intraperitoneally at a dose 259 mg/kg in mice; format: functional; settings: route intraperitoneal; method in brief: as §2
[8] = species: Mus musculus; assay: Anticonvulsant activity in mice by maximal electroshock test.; format: functional
Method in brief: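 Maximal electroshock applied through corneal electrodes after 0.9% NaCl drops on the eyes. Compound given ip in 30% polyethylene glycol (0.01 mL/g). Protection defined as no tonic hind-limb extension past 90°. ED50 from log probit analysis of dose–response data.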

[9] = tested on: Mus musculus; assay: Concentration of brain at 30 min was determined after the compound was administered intraperitoneally at a dose 259 mg/kg in mice; format: functional; settings: route intraperitoneal; method in brief: as §2
[10] = species: Mus musculus; assay: Convulsant potency was determined by measuring the ability to produce seizures in mice; format: functional
Method in brief: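 Compound given ip in 30% polyethylene glycol (0.01 mL/g body weight). Mice observed for 30 min for seizure activity. Value is the CD50 for clonic convulsions, from log probit analysis; 95% fiducial limits given.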

[11] = target: GABA-A receptor; anion channel; assay: Binding affinity to picrotoxin site of the Gamma-aminobutyric acid receptor was measured using [35S]TBPS as radioligand; format: protein-complex assay; method in brief: as §1

| SMILES | pIC50 [2] | ED50 [3] [mg/kg] | TD50 [6] [mg/kg] | ED50 [8] [mg/kg] | pIC50 [11] | other results |
| --- | --- | --- | --- | --- | --- | --- |
| CCC1(C)CCOC1=O (stereo not given) | 2.64 | 259 | 621 | > 500 | – | Brain concentration [1]: 0.88 mM; Brain concentration [4]: 1.35 mM; Brain concentration [5]: 1.83 mM; Brain concentration [7]: 2.97 mM; Brain concentration [9]: 1.21 mM |
| CC(C)C1COC(=O)C1 (stereo not given) | – | – | – | – | 1.38 | CD50 [10]: 15 mg/kg |
| CCC1(CC)CCOC1=O | 3.12 | 191 | 416 | 463 | – | – |
| CCC1(C)COC(=O)C1 (stereo not given) | – | – | – | – | 1.26 | CD50 [10]: 20 mg/kg |
| CC(C)C1CCSC1=O (stereo not given) | 3.59 | 145 | > 500 | > 500 | – | – |
| CCC1(C)CSC(=O)C1 (stereo not given) | – | – | – | – | – | CD50 [10]: 3.5 mg/kg |
| CC1CCSC1=O (stereo not given) | – | 91 | – | 91 | 2.36 | – |
| CC(C)C1CCOC1=O (stereo not given) | – | 150 | > 400 | > 400 | 2.70 | – |
| CC(C)(C)C1CCOC1=O (stereo not given) | 3.00 | 145 | > 500 | 375 | – | – |
| CC(C)(C)C1COC(=O)C1 (stereo not given) | 1.89 | – | – | – | – | CD50 [10]: 5.5 mg/kg |
| CC1(C)CCOC1=O | 2.04 | > 500 | > 500 | > 500 | – | – |
| CCC1(C)CCSC1=O (stereo not given) | – | – | – | – | 3.48 | – |
| CCC1(CC)CCSC1=O | – | 104 | 285 | 374 | 3.59 | – |
| CC1(C)CCSC1=O | – | 208 | 220 | 369 | 3.04 | – |
| CC(C)C1(C(C)C)CCOC1=O | – | 137 | – | – | 3.66 | – |
| CC(C)C1(C)CCOC1=O (stereo not given) | – | 198 | 278 | > 500 | 3.07 | – |
| CC(C)(C)C1CCSC1=O (stereo not given) | – | 244 | > 500 | > 500 | 3.72 | – |
| CC(C)C1(C(C)C)CCSC1=O | – | > 500 | > 500 | > 500 | 4.13 | – |
| CC(C)C1(C)CCSC1=O (stereo not given) | – | 154 | > 500 | > 500 | 3.85 | – |
| CCC1(C)CC(=O)OC1(C)C (stereo not given) | 1.66 | – | – | – | – | CD50 [10]: 8.2 mg/kg |
| CCC1CCOC1=O (stereo not given) | 2.07 | > 500 | > 500 | > 500 | – | – |
| CC1CCOC1=O (stereo not given) | – | > 500 | > 500 | > 500 | < 2.00 | – |
| CCC1CCSC1=O (stereo not given) | – | 414 | > 500 | 232 | 2.82 | – |
